Test results taken from ChEMBL document CHEMBL1157606, “Acylated phenylethanoid oligoglycosides with hepatoprotective activity from the desert plant Cistanche tubulosa” (Bioorg Med Chem, 2010).

How the values were obtained:
Hepatocyte = assay: Hepatoprotective activity in ddY mouse primary cultured hepatocytes assessed as inhibition of D-galactosamine-induced cytotoxicity after 44 hrs by MTT assay; assay type: functional, cell-based
Procedure, shortened: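 Hepatocytes isolated from male ddY mice (30–35 g) by collagenase perfusion; 4 × 10^4 cells/well in William's E with 10% FBS, pre-cultured 4 h at 37 °C, 5% CO2, then 44 h with D-GalN (2 mM) ± sample. MTT (4 h); formazan in isopropanol/0.04 M HCl, OD 570 nm (ref 655 nm). Inhibition % = (sample − control)/(normal − control) × 100.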

[1] = system: Peritoneal macrophage cell; assay: Inhibition of LPS-induced TNFalpha production in ddY mouse peritoneal macrophages; assay type: functional, cell-based
Procedure, shortened: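 Thioglycollate-elicited peritoneal macrophages from male ddY mice, 5 × 10^5 cells/well in RPMI 1640 with 5% FBS, 1 h pre-culture, nonadherent cells washed off. Compound (DMSO, final 0.5%) added 10 min before LPS (medium containing 10 μg/mL), 4 h incubation; TNF-α in medium by ELISA.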

Mus musculus [2] = assay: Hepatoprotective activity against D-galactosamine/lipopolysaccharide-induced liver injury in ddY mouse assessed as inhibition of increase in sAST level at 25 mg/kg, po administered 1 hr before D-GalN/LPS challenge measured after 10 hrs; assay type: functional
Procedure, shortened: (§1)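 Male ddY mice (25–30 g), fasted 20 h. Sample suspended in 5% gum arabic, given orally at 10 mL/kg 1 h before i.p. D-GalN (350 mg/kg) plus LPS (10 μg/kg) in saline. Vehicle controls dosed alike. Blood from infraorbital venous plexus at 10 h; sAST and sALT by Reitman–Frankel method. Hydrocortisone as reference.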

Mus musculus [3] = assay: Hepatoprotective activity against D-galactosamine/lipopolysaccharide-induced liver injury in ddY mouse assessed as inhibition of increase in sAST level at 100 mg/kg, po administered 1 hr before D-GalN/LPS challenge measured after 10 hrs; assay type: functional; procedure, shortened: as §1
Mus musculus [4] = assay: Hepatoprotective activity against D-galactosamine/lipopolysaccharide-induced liver injury in ddY mouse assessed as inhibition of increase in sALT level at 100 mg/kg, po administered 1 hr before D-GalN/LPS challenge measured after 10 hrs; assay type: functional; procedure, shortened: as §1
L929 = assay: Cytoprotective activity in mouse L929 cells assessed as inhibition of TNF-alpha-induced cytotoxicity after 44 hrs by MTT assay; assay type: functional, cell-based; settings: L929, 44 h
Procedure, shortened: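 L929 cells kept in MEM with 10% FBS and non-essential amino acids at 37 °C, 5% CO2; seeded 3 × 10^4 cells/well, exposed 44 h to TNF-α (20 ng/mL) with or without sample (DMSO, final 0.5%). Viability by MTT: formazan dissolved in acidic isopropanol, OD 570 nm (ref 655 nm). Inhibition % = (sample − control)/(normal − control) × 100.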

[5] = system: Peritoneal macrophage cell; assay: Inhibition of LPS-induced nitric oxide production in ddY mouse peritoneal macrophages; assay type: functional, cell-based
Mus musculus [6] = assay: Hepatoprotective activity against D-galactosamine/lipopolysaccharide-induced liver injury in ddY mouse assessed as inhibition of increase in sALT level at 25 mg/kg, po administered 1 hr before D-GalN/LPS challenge measured after 10 hrs; assay type: functional; procedure, shortened: as §1
Mus musculus [7] = assay: Hepatoprotective activity against D-galactosamine/lipopolysaccharide-induced liver injury in ddY mouse assessed as inhibition of increase in sALT level at 10 mg/kg, po administered 1 hr before D-GalN/LPS challenge measured after 10 hrs; assay type: functional; procedure, shortened: as §1
Mus musculus [8] = assay: Hepatoprotective activity against D-galactosamine/lipopolysaccharide-induced liver injury in ddY mouse assessed as inhibition of increase in sAST level at 10 mg/kg, po administered 1 hr before D-GalN/LPS challenge measured after 10 hrs; assay type: functional; procedure, shortened: as §1

SMILES	IC50 (Hepatocyte)	IC50 [1]	inhibition in vivo at 25 mg/kg (Mus musculus [2])	inhibition in vivo at 100 mg/kg (Mus musculus [3])	inhibition in vivo at 100 mg/kg (Mus musculus [4])	IC50 (L929)	IC50 [5]	inhibition in vivo at 25 mg/kg (Mus musculus [6])	inhibition in vivo at 10 mg/kg (Mus musculus [7])	inhibition in vivo at 10 mg/kg (Mus musculus [8])
C[C@H]1O[C@H](O[C@@H]2[C@@H](O)[C@H](OCCc3ccc(O)c(O)c3)O[C@H](CO[C@H]3O[C@@H](CO)[C@H](O)[C@@H](O)[C@@H]3O)[C@H]2OC(=O)/C=C/c2ccc(O)c(O)c2)[C@@H](O)[C@@H](O)[C@@H]1O [ECHINACOSIDE]	10.2 µM	> 100 µM	61.2%	66.7%	52%	31.1 µM	> 100 µM	43.8%		
C[C@]12CCC(=O)C=C1CC[C@@H]1[C@@H]2[C@@H](O)C[C@@]2(C)[C@H]1CC[C@]2(O)C(=O)CO [HYDROCORTISONE]									97.7%	94.2%
C[C@@H]1O[C@@H](O[C@@H]2[C@@H](O)[C@H](OCCc3ccc(O)c(O)c3)O[C@H](CO)[C@H]2OC(=O)/C=C/c2ccc(O)c(O)c2)[C@H](O)[C@H](O)[C@H]1O [ACETOSIDE]	4.6 µM	> 100 µM	51.3%	68.5%	59.5%	17.8 µM	> 100 µM	44.4%		
C[C@@H]1O[C@@H](O[C@@H]2[C@@H](O)[C@H](OCCc3ccc(O)c(O)c3)O[C@H](COC(=O)/C=C/c3ccc(O)c(O)c3)[C@H]2O)[C@H](O)[C@H](O)[C@H]1O [ISOACTEOSIDE]	5.3 µM	> 100 µM	46.1%	70.9%	58.7%	22.7 µM	> 100 µM	40.2%		
COc1cc(C2Oc3cc([C@H]4Oc5cc(O)cc(O)c5C(=O)[C@@H]4O)ccc3OC2CO)ccc1O (stereo partly drawn) [SILIBININ]	38.8 µM					60.4 µM				
